Test results published in ChEMBL document CHEMBL5036342, “Indomethacin-based PROTACs as pan-coronavirus antiviral agents” (Eur J Med Chem, 2021).

How the values were obtained:
[1] = Selectivity index, ratio of CC50 for cytotoxicity against African green monkey Vero E6 cells to EC50 for antiviral activity against SARS-COV2/Padova/2020 infected in African green monkey Vero E6 cells; type: toxicity, cell-based, Vero C1008; settings: read-out: Ratio CC50/EC50
SARS-CoV-2 [2] = assay: Antiviral activity against SARS-CoV-2/NL/2020 infected in African green monkey Vero E6 cells assessed as inhibition of plaque formation measured after 3 days by Plaque reduction assay; type: functional, organism-based; settings: Severe acute respiratory syndrome coronavirus 2, NL/2020, Vero C1008, 72 h
[3] = Selectivity index, ratio of CC50 for cytotoxicity against African green monkey Vero E6 cells to EC50 for antiviral activity against SARS-COV2/NL/2020 infected in African green monkey Vero E6 cells; type: toxicity, cell-based, Vero C1008; settings: read-out: Ratio CC50/EC50
Vero C1008 = assay: Cytotoxicity against African green monkey Vero E6 cells assessed as reduction of cell viability measured after 72 hrs by MTT assay; type: cell-based; settings: chlorocebus sabaeus, vero c1008, 72 h
Summary of the method: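 Uninfected Vero E6 cells were exposed to compound for 72 h and viability read by MTT. CC50 is the concentration reducing viability by 50%.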

SARS-CoV-2 [4] = assay: Antiviral activity against SARS-COV2/Padova/2020 infected in African green monkey Vero E6 cells assessed as inhibition of plaque formation measured after 3 days by Plaque reduction assay; type: functional, organism-based; settings: Severe acute respiratory syndrome coronavirus 2, Padova/2020, Vero C1008, 72 h
Human coronavirus OC43 = assay: Antiviral activity against Human coronavirus OC43 infected in human MRC5 cells assessed as inhibition of plaque formation measured after 3 days by Plaque reduction assay; type: functional, cell-based; settings: Betacoronavirus 1, MRC5, 72 h
Summary of the method: (§1)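 MRC-5 cells were seeded at 6×10^4 per well and infected the next day with 80 PFU per well. After the inoculum was removed, the overlay held graded compound concentrations, 3% FBS and 0.6% methylcellulose. Monolayers were fixed and stained after 3 days, and plaques counted. EC50 is the concentration giving 50% plaque inhibition, with 95% profile-likelihood CI. n = 3 independent experiments in duplicate.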

MRC5 = assay: Cytotoxicity against human MRC5 cells assessed as reduction in cell viability measured after 72 hrs by MTT assay; type: cell-based; settings: mrc5, 72 h
Summary of the method: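 MRC-5 cells were exposed to compound for 72 h and viability read by MTT. CC50 is the concentration reducing viability by 50%.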

Human coronavirus 229E = assay: Antiviral activity against Human coronavirus 229E infected in human MRC5 cells assessed as inhibition of plaque formation measured after 3 days by Plaque reduction assay; type: functional, organism-based; settings: MRC5, 72 h; summary of the method: as §1
Canine coronavirus = assay: Antiviral activity against Canine coronavirus infected in dog A-72 cells assessed as inhibition of viral replication; type: functional, cell-based; settings: Alphacoronavirus 1, A-72
SARS-CoV = assay: Antiviral activity against SARS-CoV infected in African green monkey Vero E6 cells assessed as inhibition of viral replication; type: functional, organism-based; settings: Severe acute respiratory syndrome-related coronavirus, Vero C1008
SARS-CoV-2 [5] = assay: Antiviral activity against SARS-CoV-2 infected in African green monkey Vero E6 cells assessed as reduction in virus induced cytopathic effect measured after 4 days by MTT assay; type: functional, organism-based; settings: Severe acute respiratory syndrome coronavirus 2, Vero C1008, 96 h
[6] = Cytotoxicity against African green monkey Vero E6 cells infected with SARS-CoV-2 assessed as reduction of cell viability measured after 48 hrs by MTT assay; type: cell-based, Vero C1008; settings: chlorocebus sabaeus

Structure (SMILES)	selectivity ratio [1]	EC50 (SARS-CoV-2 [2]) [µM]	selectivity ratio [3]	CC50 (Vero C1008) [µM]	EC50 (SARS-CoV-2 [4]) [µM]	EC50 (Human coronavirus OC43) [µM]	CC50 (MRC5) [µM]	EC50 (Human coronavirus 229E) [µM]	IC50 (Canine coronavirus) [µM]	LC50 (Canine coronavirus; read-out: LD50 (the source's name)) [µM]	IC50 (SARS-CoV) [µM]	EC50 (SARS-CoV-2 [5]) [µM]	CC50 at 48 h [6] [µM]
COc1ccc2c(c1)c(CC(=O)NCCCCC(=O)N[C@H](C(=O)N1C[C@H](O)C[C@H]1C(=O)N[C@@H](C)c1ccc(-c3scnc3C)cc1)C(C)(C)C)c(C)n2C(=O)c1ccc(Cl)cc1	> 4	> 50	> 4	> 200	> 50								
COc1ccc2c(c1)c(CC(=O)NCCN1CCN(C(=O)CCC(=O)N[C@H](C(=O)N3C[C@H](O)C[C@H]3C(=O)N[C@@H](C)c3ccc(-c4scnc4C)cc3)C(C)(C)C)CC1)c(C)n2C(=O)c1ccc(Cl)cc1	> 8	21.5	> 12	> 250	29.8	2.5	238	3.2					
COc1ccc2c(c1)c(CC(=O)NCCOCCOCC(=O)N[C@H](C(=O)N1C[C@H](O)C[C@H]1C(=O)N[C@@H](C)c1ccc(-c3scnc3C)cc1)C(C)(C)C)c(C)n2C(=O)c1ccc(Cl)cc1	> 4	> 50	> 4	> 200	> 50								
COc1ccc2c(c1)c(CC(=O)NCCCCCCC(=O)N[C@H](C(=O)N1C[C@H](O)C[C@H]1C(=O)N[C@@H](C)c1ccc(-c3scnc3C)cc1)C(C)(C)C)c(C)n2C(=O)c1ccc(Cl)cc1	> 8	18.1	> 11	> 200	25.4	4.7	> 250	36.5					
COc1ccc2c(c1)c(CC(=O)O)c(C)n2C(=O)c1ccc(Cl)cc1 [INDOMETHACIN]		94.9	> 5	> 500					5	550	50	> 400	> 100
CCC(CC)COC(=O)[C@H](C)N[P@](=O)(OC[C@H]1O[C@@](C#N)(c2ccc3c(N)ncnn23)[C@H](O)[C@@H]1O)Oc1ccccc1 [REMDESIVIR]	1490	0.15	2490	373	0.25								
